According to ChEMBL document CHEMBL1126989, “Synthesis and cytotoxicity of 1,6,7,8-substituted 2-(4'-substituted phenyl)-4-quinolones and related compounds: identification as antimitotic agents interacting with tubulin” (J Med Chem, 1993):
Values after ≈ are worked out from the molar mass of the structure shown.

Experiments:
[1] = system: A549; assay: Cytotoxicity in vitro expressed as 50% reduction in cell number after a 3-day incubation, in human lung carcinoma A-549 cell line; type: functional, cell-based; conditions: A549, 72 h
Method in brief: (§1)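 Cell lines adapted to antibiotic-free RPMI-1640 with 10% fetal calf serum; ca. 1×10^5 cells per well, overnight stabilization, then serial dilutions added, quadruplicate per concentration; medium-only controls. After 3-4 days, MTT added and incubated overnight; formazan dissolved in DMSO, absorbance at 570 nm. EC50 calculated from two data points bracketing 50% growth inhibition. Actinomycin as positive control.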

[2] = system: L1210 (1565); assay: Cytotoxicity in vitro expressed as 50% reduction in cell number after a 3-day incubation, in murine leukemia L-1210 cell line; type: functional, cell-based; conditions: Mus musculus, 72 h; method in brief: as §1
[3] = system: KB; assay: Cytotoxicity in vitro expressed as 50% reduction in cell number after a 3-day incubation, in human epidermoid carcinoma KB cell line; type: functional, cell-based; conditions: 72 h; method in brief: as §1
[4] = system: P388; assay: Cytotoxicity in vitro expressed as 50% reduction in cell number after a 3-day incubation, in murine leukemia P-388 cell line; type: functional, cell-based; conditions: Mus musculus, P388, 72 h; method in brief: as §1
[5] = system: RPMI-7951; assay: Cytotoxicity in vitro expressed as 50% reduction in cell number after a 3-day incubation, in human melanoma RPMI-7951 cell line; type: functional, cell-based; conditions: RPMI-7951, 72 h; method in brief: as §1
[6] = target: Tubulin beta chain (Bos taurus, UniProt Q6B856); assay: (§2) Inhibition of tubulin polymerization; type: functional
Tubulin beta chain, sequence (Q6B856 whole entry): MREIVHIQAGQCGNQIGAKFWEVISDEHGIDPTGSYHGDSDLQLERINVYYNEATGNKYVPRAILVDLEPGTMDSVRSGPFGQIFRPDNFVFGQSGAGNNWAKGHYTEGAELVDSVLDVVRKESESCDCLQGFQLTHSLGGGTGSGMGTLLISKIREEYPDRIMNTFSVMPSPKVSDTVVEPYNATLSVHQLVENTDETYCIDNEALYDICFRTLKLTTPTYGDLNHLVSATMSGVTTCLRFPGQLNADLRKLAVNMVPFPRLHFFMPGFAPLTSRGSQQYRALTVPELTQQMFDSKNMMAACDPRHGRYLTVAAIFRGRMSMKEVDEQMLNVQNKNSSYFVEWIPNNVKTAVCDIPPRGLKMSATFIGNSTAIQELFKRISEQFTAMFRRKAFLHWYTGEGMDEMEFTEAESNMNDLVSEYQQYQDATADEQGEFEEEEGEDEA
Method in brief: (§3)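 Bovine brain tubulin 1.0 mg/mL (10 μM) with 1.0 M repurified monosodium glutamate, 1.0 mM MgCl2, 4% DMSO and drug; preincubated 15 min at 37 °C, chilled, GTP added; turbidity at 350 nm after jump from 0 to 37 °C, followed 20 min.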

[7] = system: HCT-8; assay: Cytotoxicity in vitro expressed as 50% reduction in cell number after a 3-day incubation, in human ileocecal carcinoma HCT-8 cell line; type: functional, cell-based; conditions: HCT-8, 72 h; method in brief: as §1
[8] = system: COLO 205; assay: Inhibition of in vitro cell growth which reduces cell growth to 50% of level at start of experiment in colon COLO-205 cell line; type: functional, Homo sapiens
Method in brief: (§4)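 NCI in vitro disease-oriented screen across about 60 human tumour cell lines. The value is the LC50-type level: the drug concentration that cuts cell number to 50% of the count at the start of the experiment. Values are averages of 2 assays.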

[9] = system: COLO 205; assay: Inhibition of in vitro cell growth which reduces cell growth to level at start of experiment in colon COLO-205 cell line; type: functional, Homo sapiens
[10] = system: HCC 2998; assay: Inhibition of in vitro cell growth which reduces cell growth to level at start of experiment in colon HCC2998 cell line; type: functional, Homo sapiens
[11] = system: HCC 2998; assay: Inhibition of in vitro cell growth which reduces cell growth to 50% of level at start of experiment in colon HCC2998 cell line; type: functional, Homo sapiens; method in brief: as §4
[12] = system: HT-29; assay: Inhibition of in vitro cell growth which reduces cell growth to 50% of level at start of experiment in colon HT-29 cell line; type: functional, Homo sapiens; method in brief: as §4
[13] = system: KM-20L2; assay: Inhibition of in vitro cell growth which reduces cell growth to 50% of level at start of experiment in colon KM-20L2 cell line; type: functional, Homo sapiens; method in brief: as §4
[14] = system: KM-20L2; assay: Inhibition of in vitro cell growth which reduces cell growth to level at start of experiment in colon KM-20L2 cell line; type: functional, Homo sapiens
[15] = system: SF-539; assay: Inhibition of in vitro cell growth which reduces cell growth to level at start of experiment in CNS SF-539 cell line; type: functional, Homo sapiens
[16] = system: SF-539; assay: Inhibition of in vitro cell growth which reduces cell growth to 50% of level at start of experiment in CNS SF-539 cell line; type: functional, Homo sapiens; method in brief: as §4
[17] = target: T1, Tubulin (Bos taurus) (UniProt Q6B856+Q862L2+Q862F3); assay: Percentage inhibition of colchicine binding(10:1 ratio of inhibitor: colchicine); type: protein assay; conditions: concentration not given here
[18] = target: T1, Tubulin (Bos taurus); assay: Percentage inhibition of colchicine binding(1:1 ratio of inhibitor: colchicine); type: protein assay; conditions: concentration not given here
[19] = system: HT-29; assay: Inhibition of in vitro cell growth which reduces cell growth to level at start of experiment in colon HT-29 cell line; type: functional, Homo sapiens
[20] = target: Tubulin; assay: as §2; type: functional; method in brief: as §3

SMILES | EC50 [1] [µg/mL] | EC50 [2] [µg/mL] | EC50 [3] [µg/mL] | EC50 [4] [µg/mL] | EC50 [5] [µg/mL] | IC50 [6] [µM] | EC50 [7] [µg/mL] | other results
Oc1cc(-c2ccccc2)nc2ccc(F)cc12 | 0.38 (≈ 1.59 µM) | < 0.01 | < 0.01 | 0.08 (≈ 0.334 µM) | 0.53 (≈ 2.22 µM) | 3.3 | 1.36 (≈ 5.68 µM) | 
COc1ccc2nc(-c3ccccc3)cc(O)c2c1 | 0.19 (≈ 0.756 µM) | 0.06 (≈ 0.239 µM) | 0.08 (≈ 0.318 µM) | 0.33 (≈ 1.31 µM) | 0.36 (≈ 1.43 µM) | 2.7 | 1 (≈ 3.98 µM) | LC50 [8]: -4.4; TGI [9]: -6.1; TGI [10]: -6.2; LC50 [11]: >-4; LC50 [12]: >-4; LC50 [13]: -4.6; TGI [14]: -5.9; TGI [15]: -6.2; LC50 [16]: -4.4; inhibition [17]: 53%; inhibition [18]: 8%; TGI [19]: -6.1
Oc1cc(-c2ccccc2)nc2c(O)cccc12 | > 10 | > 10 | > 10 | > 10 | > 10 |  | > 10 | 
Oc1cc(-c2ccccc2)nc2cc(Cl)ccc12 | 2.89 (≈ 11.3 µM) | < 0.1 | < 0.1 | < 0.1 | < 0.1 |  | 0.45 (≈ 1.76 µM) | 
Cn1c(-c2ccc(O)cc2)cc(=O)c2ccccc21 | > 10 | > 10 | > 10 | > 10 | > 10 |  | 5.71 (≈ 22.7 µM) | IC50 [20]: > 40 µM
Oc1cc(-c2ccccc2)nc2c(F)cccc12 | 0.61 (≈ 2.55 µM) | 0.67 (≈ 2.8 µM) | 0.53 (≈ 2.22 µM) | 0.78 (≈ 3.26 µM) | 0.38 (≈ 1.59 µM) | 11 | 0.04 (≈ 0.167 µM) | 
c1ccc(COc2cc(-c3ccccc3)nc3ccccc23)cc1 | > 10 | > 10 | 1.6 (≈ 5.14 µM) | > 10 |  |  | > 10 | 
COCOc1ccc(-c2cc(=O)c3ccccc3n2C)cc1 |  | > 10 |  | > 10 |  |  |  | 
Cc1ccc2nc(-c3ccccc3)cc(O)c2c1 | 0.53 (≈ 2.25 µM) | 0.72 (≈ 3.06 µM) | 0.55 (≈ 2.34 µM) | 0.49 (≈ 2.08 µM) | 0.53 (≈ 2.25 µM) |  | 0.9 (≈ 3.83 µM) | 
COc1cc(-c2ccccc2)nc2ccccc12 | > 10 | > 10 | > 10 | 4.5 (≈ 19.1 µM) |  |  | > 10 | 
CCCOc1cc(-c2ccccc2)nc2ccccc12 | > 10 | > 10 | 4.5 (≈ 17.1 µM) | 6.9 (≈ 26.2 µM) |  |  | > 10 | 
Cn1c(-c2ccccc2)cc(=O)c2ccccc21 | > 10 | > 10 | > 10 | > 10 | > 10 | > 40 | > 10 | 
Oc1cc(-c2ccccc2)nc2ccccc12 | 0.5 (≈ 2.26 µM) | 0.06 (≈ 0.271 µM) | 0.09 (≈ 0.407 µM) | 0.08 (≈ 0.362 µM) | 0.37 (≈ 1.67 µM) |  | 0.8 (≈ 3.62 µM) | IC50 [20]: 7.3 µM
